The values below come from ChEMBL document CHEMBL2434863, “Synthesis and in vitro/in vivo antibacterial activity of oxazolidinones having thiocarbamate at C-5 on the A-ring and an amide- or urea-substituted [1,2,5]triazepane or [1,2,5]oxadiazepane as the C-ring” (Eur J Med Chem, 2013).

Type in all cases: functional
Assay [1] relates to Staphylococcus aureus. The experiment in a line: Antibacterial activity against methicillin-resistant Staphylococcus aureus SR3637 assessed as growth inhibition by broth microdilution method. For orientation: Broth dilution looks for growth in wells or tubes with falling amounts of substance.
Assay [2] relates to Enterococcus faecalis. The experiment in a line: Potency index, ratio of linezolid MIC to compound MIC for Enterococcus faecalis SR1004 clinical isolate.
In assay [3] the test system is Moraxella catarrhalis. The experiment in a line: Antibacterial activity against Moraxella catarrhalis SR26840 clinical isolate assessed as growth inhibition by broth microdilution method.
Assay [4] relates to Moraxella catarrhalis. The experiment in a line: Potency index, ratio of linezolid MIC to compound MIC for Moraxella catarrhalis SR26840 clinical isolate.
Assay [5] relates to Enterococcus faecalis. The experiment in a line: Antibacterial activity against Enterococcus faecalis SR1004 clinical isolate assessed as growth inhibition by broth microdilution method.
The subject of assay [6] is Haemophilus influenzae. The experiment in a line: Potency index, ratio of linezolid MIC to compound MIC for Haemophilus influenzae SR27914 clinical isolate.
In assay [7] the test system is Streptococcus pneumoniae. As to the kind of experiment: Potency index, ratio of linezolid MIC to compound MIC for Streptococcus pneumoniae SR26207 clinical isolate.
Assay [8] concerns Staphylococcus aureus. The experiment in a line: Antibacterial activity against methicillin-resistant Staphylococcus aureus SR3637 infected in JCL/ICR mouse systemic infection model assessed as mortality administered as iv measured over 7 days. To be noted: 168 h. A digest of the protocol: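 Lethal systemic infection model in mice; test agents were given intravenously.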
For assay [9], the system named is Staphylococcus aureus. As to the kind of experiment: Antibacterial activity against linezolid-resistant Staphylococcus aureus NRS271 assessed as growth inhibition by broth microdilution method.
Assay [10] concerns Staphylococcus aureus. As to the kind of experiment: Antibacterial activity against Staphylococcus aureus Smith assessed as growth inhibition by broth microdilution method.
Assay [11] concerns Staphylococcus aureus. The experiment in a line: Potency index, ratio of linezolid MIC to compound MIC for Staphylococcus aureus Smith.
The test system of assay [12] is Enterococcus faecium. The experiment in a line: Potency index, ratio of linezolid MIC to compound MIC for Enterococcus faecium SR7940 clinical isolate.
The subject of assay [13] is Staphylococcus aureus. As to the kind of experiment: Potency index, ratio of linezolid MIC to compound MIC for Staphylococcus aureus SR20549 clinical isolate.
The subject of assay [14] is Enterococcus faecium. The experiment in a line: Antibacterial activity against Enterococcus faecium SR7940 clinical isolate assessed as growth inhibition by broth microdilution method.
Assay [15] deals with Haemophilus influenzae. As to the kind of experiment: Antibacterial activity against Haemophilus influenzae SR27914 clinical isolate assessed as growth inhibition by broth microdilution method.
The subject of assay [16] is Streptococcus pneumoniae. As to the kind of experiment: Antibacterial activity against Streptococcus pneumoniae SR26207 clinical isolate assessed as growth inhibition by broth microdilution method.
Assay [17] has as its system Staphylococcus aureus. The experiment in a line: Antibacterial activity against Staphylococcus aureus SR20549 clinical isolate assessed as growth inhibition by broth microdilution method.

The ED50 is the midpoint of the dose-response relation. Take `O=CN1CCN(c2c(F)cc(N3C[C@H](Cn4ccnn4)OC3=O)cc2F)CCN1`: the MIC in [1] stood at 0.25 µg/mL; in assay [3], 8 µg/mL; in [5] it was 1 µg/mL; in [9], 16 µg/mL; in assay [10], 1 µg/mL; in assay [14], 1 µg/mL. The results for the MIC in assay [15], in assay [16] and in assay [17] were 8 µg/mL, at most 0.063 µg/mL and 0.25 µg/mL, respectively. The Ratio in assay [2], in assay [4], in [6], in assay [7], in assay [11] and in assay [12] was 4 throughout. Besides, the Ratio in [13] is listed as 4. The median effective dose (ED50) in assay [8] turned out to be 2.5 mg/kg.
Regarding `CONC(=O)N1CCN(c2c(F)cc(N3C[C@H](CNC(=S)OC)OC3=O)cc2F)CCN1`, the MIC in assay [1] stood at 0.5 µg/mL; in [3], 2 µg/mL; in [5], 0.5 µg/mL; in [9] it was 4 µg/mL; in assay [10], 0.5 µg/mL; in assay [14], 0.25 µg/mL. For the same compound, the MIC turned out to be 16 µg/mL in assay [15], 0.25 µg/mL in assay [16] and 0.5 µg/mL in [17]. Also, the 50% effective dose (ED50) in [8] came out at 3.05 mg/kg.
For `CC(=O)NC[C@H]1CN(c2ccc(-c3ccc(N4CCNOCC4)nc3)c(F)c2)C(=O)O1`, the Ratio in assay [2], in assay [4], in assay [6], in [7], in assay [11] and in assay [12] was 2 throughout. For the same compound, the Ratio in assay [13] worked out at 2. For the same compound, the MIC in assay [3] is 16 µg/mL; in assay [5], 1 µg/mL; in assay [9], 8 µg/mL; in assay [10], 2 µg/mL; in [14] it was 1 µg/mL; in assay [15] it was 16 µg/mL. The MIC in assay [16] turned out to be 0.125 µg/mL; in [17], 1 µg/mL.
For `O=C1O[C@@H](Cn2ccnn2)CN1c1ccc(-c2ccc(N3CCNOCC3)nc2)c(F)c1`, the Ratio in assay [2], in [4], in assay [6], in [7], in [11] and in assay [12] was 2 in each case. Besides, the Ratio in [13] was found to be 2. The MIC in [3] is 8 µg/mL; in assay [5] it was 2 µg/mL; in assay [9], 8 µg/mL; in assay [10] it was 2 µg/mL; in assay [14] it was 1 µg/mL; in assay [15], 32 µg/mL. The values for the MIC in [16] and in assay [17] were 0.25 µg/mL and 1 µg/mL, respectively.
As for `CNC(=O)N1CCN(c2c(F)cc(N3C[C@H](CNC(=S)OC)OC3=O)cc2F)CCN1`, the MIC in assay [1] came out at 0.25 µg/mL; in assay [3], 1 µg/mL; in [5] it was 0.25 µg/mL; in assay [9], 2 µg/mL; in assay [10], 0.25 µg/mL; in assay [14], 0.25 µg/mL. The MIC in assay [15] is 8 µg/mL; in assay [16] it was at most 0.063 µg/mL; in assay [17], 0.25 µg/mL. The median effective dose (ED50) in assay [8] is 3.17 mg/kg.
Consider `CC(=S)NC[C@H]1CN(c2ccc(N3CCNN(C(N)=O)CC3)c(F)c2)C(=O)O1`, for which the Ratio in [2], in [4], in [6], in assay [7], in assay [11] and in assay [12] was 4 throughout. For the same compound, the Ratio in assay [13] is on record as 4. Besides, the MIC in assay [3] was 4 µg/mL; in assay [5] it was 0.5 µg/mL; in assay [9], 8 µg/mL; in assay [10] it was 0.25 µg/mL; in assay [14] it was 0.5 µg/mL; in assay [15] it was 4 µg/mL. Also, the MIC was 0.063 µg/mL in assay [16] and 0.25 µg/mL in [17].
Regarding `CC(=S)NC[C@H]1CN(c2cc(F)c(N3CCNN(C(N)=O)CC3)c(F)c2)C(=O)O1`, the Ratio in assay [2], in assay [4], in assay [6], in assay [7], in [11] and in assay [12] was 4 each time. In addition, in assay [13], the Ratio was 4. The MIC in [3] came to 1 µg/mL; in [5] it was 0.25 µg/mL; in assay [9] it was 4 µg/mL; in assay [10], 0.25 µg/mL; in assay [14] it was 0.25 µg/mL; in assay [15] it was 4 µg/mL. In addition, the values for the MIC in assay [16] and in assay [17] were 0.063 µg/mL and 0.125 µg/mL, respectively.
Regarding `COC(=S)NC[C@H]1CN(c2ccc(N3CCNN(C(N)=O)CC3)c(F)c2)C(=O)O1`, the Ratio in assay [2], in [4], in assay [6], in [7], in [11] and in assay [12] was 4 in each case. In addition, the Ratio in assay [13] is reported as 4. Further, the MIC was found to be 2 µg/mL in assay [3]; 0.25 µg/mL in assay [5]; 4 µg/mL in assay [9]; 0.25 µg/mL in assay [10]; 0.125 µg/mL in [14]; 4 µg/mL in assay [15]. Further, the MIC in assay [16] is at most 0.063 µg/mL; in [17] it was 0.25 µg/mL.
As for `COC(=S)NC[C@H]1CN(c2cc(F)c(N3CCNN(C(N)=O)CC3)c(F)c2)C(=O)O1`, the MIC in assay [1] is 0.25 µg/mL; in assay [3], 0.5 µg/mL; in [5], 0.5 µg/mL; in [9], 2 µg/mL; in assay [10], 0.25 µg/mL; in [14], 0.125 µg/mL. Also, the results for the MIC in assay [15], in assay [16] and in assay [17] were 16 µg/mL, at most 0.063 µg/mL and 0.25 µg/mL, respectively. Further, the Ratio in assay [2], in assay [4], in [6], in assay [7], in [11] and in [12] was 4 each time. For the same compound, in assay [13], the Ratio is reported as 4. In assay [8], the ED50 was determined as 1.23 mg/kg.
In the case of `COC(=S)NC[C@H]1CN(c2cc(F)c(N3CCON(C(N)=O)CC3)c(F)c2)C(=O)O1`, the Ratio in assay [2], in [4], in [6], in [7], in assay [11] and in assay [12] was 4 each time. In addition, the Ratio in assay [13] came to 4. Further, the MIC came to 1 µg/mL in [3]; 0.25 µg/mL in assay [5]; 2 µg/mL in assay [9]; 0.25 µg/mL in [10]; 0.125 µg/mL in assay [14]; 8 µg/mL in [15]. In addition, the figures for the MIC in [16] and in assay [17] were at most 0.063 µg/mL and 0.25 µg/mL, respectively.
With `COC(=S)NC[C@H]1CN(c2ccc(N3CCn4c(=O)c5cccnc5n4CC3)c(F)c2)C(=O)O1`, the MIC in assay [1] is 0.25 µg/mL; in [3], 2 µg/mL; in assay [5], 0.5 µg/mL; in assay [9], 2 µg/mL; in assay [10], 0.25 µg/mL; in assay [14], 0.25 µg/mL. Moreover, the MIC was found to be 16 µg/mL in assay [15], 0.125 µg/mL in [16] and 0.25 µg/mL in assay [17]. Moreover, in assay [8], the ED50 amounted to 3.17 mg/kg.
Take `COC(=S)NC[C@H]1CN(c2cc(F)c(N3CCn4c(=O)c5cccnc5n4CC3)c(F)c2)C(=O)O1`: the MIC in assay [1] was found to be 0.25 µg/mL; in assay [3], 1 µg/mL; in assay [5], 0.5 µg/mL; in assay [9], 2 µg/mL; in assay [10] it was 0.25 µg/mL; in [14] it was 0.25 µg/mL. Moreover, the MIC is over 64 µg/mL in assay [15], 0.125 µg/mL in assay [16] and 0.25 µg/mL in assay [17]. Moreover, the ED50 in [8] stood at 9.83 mg/kg.
`O=CN1CCN(c2c(F)cc(N3C[C@H](CNc4ccon4)OC3=O)cc2F)CCN1`: the Ratio in [2], in assay [4], in assay [6], in assay [7], in assay [11] and in [12] was 4 in each case. In addition, the Ratio in [13] is reported as 4. Besides, the MIC in assay [3] was 8 µg/mL; in assay [5] it was 1 µg/mL; in assay [9], 16 µg/mL; in [10], 1 µg/mL; in [14] it was 1 µg/mL; in [15], 16 µg/mL. Moreover, the figures for the MIC in assay [16] and in assay [17] were 0.25 µg/mL and 0.5 µg/mL, respectively.
Turning to `CC(=O)NC[C@H]1CN(c2cc(F)c(N3CCON(C(C)=O)CC3)c(F)c2)C(=O)O1`, the MIC in [3] was found to be 4 µg/mL; in [5] it was 2 µg/mL; in assay [9], 32 µg/mL; in assay [10], 4 µg/mL; in assay [14], 4 µg/mL; in assay [15] it was 32 µg/mL. For the same compound, the MIC in [16] amounted to 1 µg/mL; in assay [17] it was 2 µg/mL.
Regarding `COC(=S)NC[C@H]1CN(c2ccc(N3CCNN(C(C)=O)CC3)c(F)c2)C(=O)O1`, the MIC in assay [1] was determined as 0.5 µg/mL; in assay [3], 4 µg/mL; in [5], 0.5 µg/mL; in assay [9] it was 8 µg/mL; in assay [10], 1 µg/mL; in assay [14], 0.5 µg/mL. The MIC turned out to be 16 µg/mL in assay [15], 0.063 µg/mL in assay [16] and 0.5 µg/mL in [17]. Besides, the ED50 in [8] turned out to be 2.85 mg/kg.
